The values that follow come from PubChem BioAssay.

Active and inactive are the calls of the source.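 The calls were made as follows, unless noted: active = potentiation averaged over duplicate wells exceeding buffer-only control mean by more than 3 SD; inactive = the rest.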

Sequence of Potassium voltage-gated channel subfamily KQT member 1 (Homo sapiens) (P51787 whole entry, looked up): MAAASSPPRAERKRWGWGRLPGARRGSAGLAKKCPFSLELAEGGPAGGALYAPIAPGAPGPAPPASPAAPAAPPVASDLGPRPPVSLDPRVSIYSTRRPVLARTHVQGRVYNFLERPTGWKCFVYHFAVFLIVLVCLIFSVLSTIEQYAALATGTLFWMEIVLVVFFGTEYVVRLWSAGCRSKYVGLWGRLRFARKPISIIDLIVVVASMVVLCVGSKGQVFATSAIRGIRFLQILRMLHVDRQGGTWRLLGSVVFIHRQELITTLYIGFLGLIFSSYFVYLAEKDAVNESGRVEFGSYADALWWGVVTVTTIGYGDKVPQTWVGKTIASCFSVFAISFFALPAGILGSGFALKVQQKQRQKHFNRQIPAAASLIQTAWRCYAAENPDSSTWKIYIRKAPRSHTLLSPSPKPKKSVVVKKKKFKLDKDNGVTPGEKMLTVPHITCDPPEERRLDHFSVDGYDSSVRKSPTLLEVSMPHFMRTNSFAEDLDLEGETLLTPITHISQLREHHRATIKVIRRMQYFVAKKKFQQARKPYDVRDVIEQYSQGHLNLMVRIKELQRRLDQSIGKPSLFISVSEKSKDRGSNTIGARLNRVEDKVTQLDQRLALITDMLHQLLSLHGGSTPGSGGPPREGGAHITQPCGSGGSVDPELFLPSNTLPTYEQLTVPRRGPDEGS

System in the first assay: not listed separately
Put plainly: thallium flux activation in parental CHO cells, counter-screen for KCNQ1 potentiator project (AID 493006;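 active = duplicate-averaged activation above buffer control mean plus 5 SD of those controls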;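 as to activation: fluorescence ratio of max minus min over baseline after K+ and Tl+ depolarization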). The note with it: parental CHO-K1 cells, FluxOR thallium flux, at 10 µM; hits give high values. The method in brief:
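Material: parental CHO-K1 cells, FluxOR dye-loaded; Also added: Potassium/thallium depolarization pulse; Schedule: overnight 37 °C plating, 90 min dye, 20 min dark compound; Signal: kinetic FluxOR fluorescence, 10 s baseline, 110 s after stimulus.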
With `CCCSC(=S)c1c(C)[nH]n(-c2ccccc2)c1=O`, the activation was 352% (active).

Regarding `Cc1ccc2c(c1)c(C)c(C)n2CC(O)CN1CCCCC1C` (stereo not drawn), the outcome was inactive.

Take `Cc1ccc(Cl)cc1N1CCN(C(=O)c2ccc(CN3CCOCC3)cc2)CC1`: the outcome was inactive.

As for `COc1ccc(C(=O)Nc2ccnn2C2CCN(Cc3ccncc3)CC2)cc1`, the result was inactive.

With `O=c1cc(-c2c(F)c(F)c(F)c(F)c2F)oc2ccccc12`, the result was inactive.

Turning to `Cc1ccc(C(=O)OCC(=O)Nc2sc3c(c2C#N)CCCC3)cc1NC(=O)c1ccco1`, the outcome was inactive.

On to `CN1C(=O)C2(Oc3ccccc3C3CC(c4ccccc4)=NN32)c2ccccc21` (stereo not drawn), for which the outcome was inactive.

With `CC(NC(=O)c1ccncc1)C(C)(C)C` (stereo not drawn), the outcome was inactive.

Turning to `CCCCOC(=O)c1cc(C)nc2ccc(Br)cc12`, the activation was 306% (active).

In the case of `CC(C)(C)NC(=O)C(=O)NNC(=O)COc1ccc(Br)cc1`, the activation is 227% (active).

As to `C=CCN(CC=C)C(=S)NC(=O)c1ccc([N+](=O)[O-])cc1`, the activation was 366% (active).

With `CCc1nnc(SCC(=O)Nc2nnc(C)s2)n1CC1CCCO1` (stereo not drawn), the activation is 278% (active).

With `Cc1ccccc1OCC(=O)N=Nc1c(O)n(C)c2ccccc12`, the activation is 188% (active).

On to `Cc1ccc(C)c(S(=O)(=O)NCC(=O)N2CCCC2)c1`, for which the outcome was inactive.

`COC(=O)c1c(N2C(=O)CC(Sc3ncccc3C(=O)O)C2=O)sc(C)c1C` (stereo not drawn): the outcome was inactive.

Consider `Cc1ccc(CN2C(=O)CC(Nc3ccc(N4CCOCC4)cc3)C2=O)cc1` (stereo not drawn), for which the outcome was inactive.

As to `CCOc1ccc(NC(=O)CN(C)C(=O)c2c(-c3c(F)cccc3Cl)noc2C)cc1OCC`, the outcome was inactive.

Take `Oc1c(Br)cc(Cl)cc1C=Nc1ccccc1Br`: the activation was 296% (active).

In the case of `CCOC(=S)NC(=O)c1sc2ccccc2c1Cl`, the activation was 398% (active).

For `O=C(CCN1CCCCCC1)Nc1ccc(F)cc1`, the result was inactive.

`Cc1ccc(/C=C/C(=O)c2ccccc(=O)c2O)c(C)c1`: the activation was 244% (active).

For `CCc1ccc(C2c3[nH]c4ccccc4c3CCN2C(=O)CNC(N)=O)cc1` (stereo not drawn), the outcome was inactive.

For `Cc1ccc2cc3cc(C(=O)NC4CC4)oc3nc2c1`, the result was inactive.

Take `Cc1cccc(NC(=O)c2ccc(COc3ccccc3[N+](=O)[O-])o2)n1`: the result was inactive.

Consider `OCCCCNCc1ccc(OCc2ccc(Cl)cc2)cc1`, for which the activation was 220% (active).

For `Cc1ccc2nc3c(cc(C(=O)NCC4CCCO4)c(=N)n3C3CCCC3)c(=O)n2c1` (stereo not drawn), the outcome was inactive.

On to `O=C(O)c1ccccc1NS(=O)(=O)c1cccc(-n2sc3ccccc3c2=O)c1`, for which the activation was 154% (active).

With `Cn1c(=O)c2nc3ccccc3nc2n(C)c1=O`, the activation is 168% (active).

As for `COc1ccc(-n2c(=S)[nH]c3c(oc4ccccc43)c2=O)cc1`, the outcome was inactive.

Regarding `Cc1ccc(S(=O)(=O)NCC(c2ccc3c(c2)OCO3)N2CCOCC2)cc1` (stereo not drawn), the outcome was inactive.

Consider `Cc1ccc(C(=O)N/C(=C\c2ccc(-c3ccccc3[N+](=O)[O-])o2)C(=O)NCCCN2CCOCC2)cc1`, for which the outcome was inactive.

For the molecule `COc1cc(OC)cc(C(=O)Nc2nnc(SCC(=O)NCc3ccco3)s2)c1`, the activation was 150% (active).

Consider `Cc1cc(C)n(-c2nc(NCCN(C)C)c3c4c(sc3n2)COC(C)(C)C4)n1`, for which the result was inactive.

On to `O=C(NN=C1CCCCCC1)c1cc(-c2ccccc2)nc2ccccc12`, for which the result was inactive.

For the molecule `O=C(NC(=S)N1CCN(c2ccc(C(F)(F)F)cc2[N+](=O)[O-])CC1)c1cccs1`, the activation is 176% (active).

With `COc1cc(CN(C)CC2CCCN(CCc3cccc(C(F)(F)F)c3)C2)ccc1O` (stereo not drawn), the result was inactive.

For `Oc1c(N=NC(=S)Nc2ccccc2F)c2ccccc2n1Cc1ccccc1F`, the activation is 142% (active).

Consider `Cc1ccc(-c2nc3ccc(Cl)cc3c(=O)n2O)cc1`, for which the activation is 558% (active).

As to `CN(C)/C=N/S(=O)(=O)c1cccn1-c1ncc(C(F)(F)F)cc1Cl`, the result was inactive.

For a further assay, the target named is Potassium voltage-gated channel subfamily KQT member 1 (Homo sapiens) (UniProt P51787). In words: KCNQ1 potassium channel potentiators, confirmation, FluxOR thallium flux, CHO cells, duplicates (AID 493007).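 As to outcome: cells depolarized by a potassium plus thallium sulfate stimulus after compound.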 To be noted: KCNQ1 cell line, FluxOR thallium flux fluorescence, at 10 µM; hits give high values, % of reference activator effect, buffer zero. The gist of the method:
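System: KCNQ1-expressing CHO cell line; technique: kinetic thallium influx fluorescence with FluxOR dye, 10 s baseline, 110 s post-stimulus; timing: dye 90 min then compound 20 min, both at room temperature; controls: buffer-only wells as 0% and R-L3 activator as 100%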
On to `CCCSC(=S)c1c(C)[nH]n(-c2ccccc2)c1=O`, for which the potentiation was 165% (active).

Consider `Cc1ccc2c(c1)c(C)c(C)n2CC(O)CN1CCCCC1C` (stereo not drawn), for which the result was inactive.

In the case of `Cc1ccc(Cl)cc1N1CCN(C(=O)c2ccc(CN3CCOCC3)cc2)CC1`, the result was inactive.

As to `COc1ccc(C(=O)Nc2ccnn2C2CCN(Cc3ccncc3)CC2)cc1`, the outcome was inactive.

Consider `O=c1cc(-c2c(F)c(F)c(F)c(F)c2F)oc2ccccc12`, for which the result was inactive.

In the case of `Cc1ccc(C(=O)OCC(=O)Nc2sc3c(c2C#N)CCCC3)cc1NC(=O)c1ccco1`, the outcome was inactive.

For the molecule `CN1C(=O)C2(Oc3ccccc3C3CC(c4ccccc4)=NN32)c2ccccc21` (stereo not drawn), the outcome was inactive.

As for `CC(NC(=O)c1ccncc1)C(C)(C)C` (stereo not drawn), the result was inactive.

For `CCCCOC(=O)c1cc(C)nc2ccc(Br)cc12`, the potentiation was 172% (active).

Regarding `CC(C)(C)NC(=O)C(=O)NNC(=O)COc1ccc(Br)cc1`, the potentiation is 53% (active).

For the molecule `C=CCN(CC=C)C(=S)NC(=O)c1ccc([N+](=O)[O-])cc1`, the potentiation is 137% (active).

For the molecule `CCc1nnc(SCC(=O)Nc2nnc(C)s2)n1CC1CCCO1` (stereo not drawn), the potentiation was 86.5% (active).

As for `Cc1ccccc1OCC(=O)N=Nc1c(O)n(C)c2ccccc12`, the potentiation is 42% (active).

In the case of `Cc1ccc(C)c(S(=O)(=O)NCC(=O)N2CCCC2)c1`, the result was inactive.

Turning to `COC(=O)c1c(N2C(=O)CC(Sc3ncccc3C(=O)O)C2=O)sc(C)c1C` (stereo not drawn), the outcome was inactive.

As to `Cc1ccc(CN2C(=O)CC(Nc3ccc(N4CCOCC4)cc3)C2=O)cc1` (stereo not drawn), the result was inactive.

As for `CCOc1ccc(NC(=O)CN(C)C(=O)c2c(-c3c(F)cccc3Cl)noc2C)cc1OCC`, the outcome was inactive.

As for `Oc1c(Br)cc(Cl)cc1C=Nc1ccccc1Br`, the potentiation was 161% (active).

`CCOC(=S)NC(=O)c1sc2ccccc2c1Cl`: the potentiation is 122% (active).

Turning to `O=C(CCN1CCCCCC1)Nc1ccc(F)cc1`, the result was inactive.

Turning to `Cc1ccc(/C=C/C(=O)c2ccccc(=O)c2O)c(C)c1`, the potentiation is 118% (active).

Turning to `CCc1ccc(C2c3[nH]c4ccccc4c3CCN2C(=O)CNC(N)=O)cc1` (stereo not drawn), the potentiation was 31% (active).

`Cc1ccc2cc3cc(C(=O)NC4CC4)oc3nc2c1`: the result was inactive.

On to `Cc1cccc(NC(=O)c2ccc(COc3ccccc3[N+](=O)[O-])o2)n1`, for which the outcome was inactive.

Regarding `OCCCCNCc1ccc(OCc2ccc(Cl)cc2)cc1`, the potentiation was 292% (active).

With `Cc1ccc2nc3c(cc(C(=O)NCC4CCCO4)c(=N)n3C3CCCC3)c(=O)n2c1` (stereo not drawn), the result was inactive.

Regarding `O=C(O)c1ccccc1NS(=O)(=O)c1cccc(-n2sc3ccccc3c2=O)c1`, the potentiation was 18% (active).

With `Cn1c(=O)c2nc3ccccc3nc2n(C)c1=O`, the potentiation was 30.5% (active).

Turning to `COc1ccc(-n2c(=S)[nH]c3c(oc4ccccc43)c2=O)cc1`, the outcome was inactive.

On to `Cc1ccc(S(=O)(=O)NCC(c2ccc3c(c2)OCO3)N2CCOCC2)cc1` (stereo not drawn), for which the outcome was inactive.

`Cc1ccc(C(=O)N/C(=C\c2ccc(-c3ccccc3[N+](=O)[O-])o2)C(=O)NCCCN2CCOCC2)cc1`: the outcome was inactive.

As for `COc1cc(OC)cc(C(=O)Nc2nnc(SCC(=O)NCc3ccco3)s2)c1`, the potentiation is 30% (active).

For `Cc1cc(C)n(-c2nc(NCCN(C)C)c3c4c(sc3n2)COC(C)(C)C4)n1`, the result was inactive.

Consider `O=C(NN=C1CCCCCC1)c1cc(-c2ccccc2)nc2ccccc12`, for which the outcome was inactive.

As for `O=C(NC(=S)N1CCN(c2ccc(C(F)(F)F)cc2[N+](=O)[O-])CC1)c1cccs1`, the potentiation was 75% (active).

Regarding `COc1cc(CN(C)CC2CCCN(CCc3cccc(C(F)(F)F)c3)C2)ccc1O` (stereo not drawn), the potentiation is 43% (active).

For `Oc1c(N=NC(=S)Nc2ccccc2F)c2ccccc2n1Cc1ccccc1F`, the potentiation is 64% (active).

With `Cc1ccc(-c2nc3ccc(Cl)cc3c(=O)n2O)cc1`, the potentiation is 221% (active).

With `CN(C)/C=N/S(=O)(=O)c1cccn1-c1ncc(C(F)(F)F)cc1Cl`, the result was inactive.
